Experimental data from ChEMBL document CHEMBL4028892, “Discovery of a 1-Methyl-3,4-dihydronaphthalene-Based Sphingosine-1-Phosphate (S1P) Receptor Agonist Ceralifimod (ONO-4641). A S1P1 and S1P5 Selective Agonist for the Treatment of Autoimmune Diseases” (J Med Chem, 2017).

Experiments:
Homo sapiens = species: Homo sapiens; test: Selectivity ratio of EC50 for human S1P3 receptor to EC50 for human S1P1 receptor
In short: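 Fura2 Ca2+ assay in CHO-K1 cells stably expressing human S1P1 or S1P3. Cells were loaded with 5 μM Fura2-AM in Ham's F12 (10% FBS, 20 mM HEPES pH 7.4, 2.5 mM probenecid) for 60 min at 37 °C, then washed. After a 30 s baseline, compound was added (0.1 nM–30 μM final, DMSO), then 100 nM S1P 5 min later. Ratio read every 3 s (ex 340/380, em 500 nm). Increase ratio (%) = B/A×100 against the DMSO-well S1P peak; EC50 taken from the concentration series; mean of ≥2 data points.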

[1] = Total clearance in Crl:CD(SD) rat at 0.1 mg/kg, iv by LC-MS/MS analysis; type: ADME, organism-based; settings: in vivo
In short: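 Single intravenous or oral dose of 0.1 mg/kg to male Crl:CD(SD) rats and to monkeys. Values are means of three animals with SD.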

[2] = target: Sphingosine 1-phosphate receptor 3 (Homo sapiens, UniProt Q99500); test: Displacement of [33P]-S1P from human S1P3 receptor expressed in CHO-K1 cells after 60 mins by scintillation counting method; type: cell-based
[3] = target: T1, Sphingosine 1-phosphate receptor 4 (Homo sapiens, UniProt O95977); test: Displacement of [33P]-S1P from human S1P4 receptor expressed in CHO-K1 cells after 60 mins by scintillation counting method; type: cell-based
T1 sequence (O95977 whole entry): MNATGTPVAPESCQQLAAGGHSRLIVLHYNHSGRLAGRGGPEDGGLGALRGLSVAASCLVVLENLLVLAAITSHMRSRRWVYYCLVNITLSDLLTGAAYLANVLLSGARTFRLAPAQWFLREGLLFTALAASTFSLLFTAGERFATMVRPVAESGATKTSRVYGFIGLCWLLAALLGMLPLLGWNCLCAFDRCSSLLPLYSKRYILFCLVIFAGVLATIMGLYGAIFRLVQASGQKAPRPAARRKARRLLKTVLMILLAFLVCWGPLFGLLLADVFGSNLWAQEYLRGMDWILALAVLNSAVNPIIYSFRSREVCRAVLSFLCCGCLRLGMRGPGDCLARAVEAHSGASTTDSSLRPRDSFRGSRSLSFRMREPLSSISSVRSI

Chain of Sphingosine 1-phosphate receptor 3 (Q99500 whole entry): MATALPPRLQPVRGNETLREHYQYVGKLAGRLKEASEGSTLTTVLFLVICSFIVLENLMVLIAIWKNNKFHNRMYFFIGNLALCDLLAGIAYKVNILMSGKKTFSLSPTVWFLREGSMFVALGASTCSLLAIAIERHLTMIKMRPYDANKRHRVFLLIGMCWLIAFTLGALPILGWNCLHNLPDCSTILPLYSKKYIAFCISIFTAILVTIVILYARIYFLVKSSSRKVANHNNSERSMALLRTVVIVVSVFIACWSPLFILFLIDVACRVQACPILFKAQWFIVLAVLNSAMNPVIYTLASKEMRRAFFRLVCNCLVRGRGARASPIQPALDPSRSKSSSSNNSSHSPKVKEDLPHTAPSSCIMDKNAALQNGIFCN

- Ratio EC50 (Homo sapiens): > 30000
- clearance [1]: 5.63 mL/min/kg
- Ki [2]: > 5.63 µM
- Ki [3]: 28.8 nM
Compound: CCCc1ccc(COc2ccc3c(c2)CCC(CN2CC(C(=O)O)C2)=C3C)c(OC)c1
